Activity calls are given as the source filed them. The rule behind the calls is not given here.

As usually defined, the IC50 is the midpoint of a concentration-inhibition curve. A low value points to greater potency.

Assay [1] has as its system LNCaP. The assay is described as follows: Cytotoxicity against human LNCAP cells at 100 pM to 1 uM. Type of assay: functional, cell-based. In short, it runs like this:
(§1)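 LNCaP cells (RPMI 1640, 10% heat-inactivated FBS) were seeded at 50000 cells/well and grown 48 h to monolayers. They were pulsed 2 h at 37 °C with drug (free drugs in DMSO; conjugates in saline, ± 100-fold excess PMPA), then chased 66 h drug-free. Cells were labelled 4 h with [3H]-thymidine, TCA-precipitated, NaOH-solubilised and scintillation-counted. IC50 came from % incorporation vs log concentration.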

In assay [2] the test system is LNCaP. As to the kind of experiment: Cytotoxicity against human LNCAP cells after 2 hrs by [3H]thymidine incorporation assay. Type of assay: functional, cell-based. The essentials:
(§2)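 LNCaP cells were seeded at 50000 cells/well and grown to monolayers over 48 h. They were exposed to increasing drug concentrations for 2 h at 37 °C, then kept in drug-free medium for 66 h. [3H]-thymidine (1 mCi/mL) was added for 4 h. Cells were TCA-precipitated (5%, 10 min), dissolved in 0.25 N NaOH and scintillation-counted. IC50 came from % incorporation versus log concentration.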
In general terms: Uptake of a labelled nucleoside into DNA is a usual measure of proliferation.

Assay [3] deals with LNCaP. The assay is described as follows: Cytotoxicity against human LNCAP cells after 2 hrs by [3H]thymidine incorporation assay in presence of 100-fold […]. Type of assay: functional, cell-based. In short, it runs like this: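 LNCaP monolayers (50000 cells/well, 48 h) received 100-fold excess PMPA to block PSMA sites before the saline-dissolved DUPA conjugate was added. Exposure was 2 h at 37 °C, followed by 66 h in drug-free medium. Viability was read as [3H]-thymidine incorporation (1 mCi/mL, 4 h), TCA-precipitated and scintillation-counted. IC50 came from incorporation versus log concentration.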

The target of assay [4] is Glutamate carboxypeptidase 2 (Homo sapiens) (UniProt Q04609). The assay is described as follows: Displacement of DUPA-99mTc from human prostate-specific membrane antigen in LNCaP cells assessed as relative binding affinity after 2 hrs at 37 degC. In kind it is cell-based.
Assay [5] deals with LNCaP. The assay is described as follows: Cytotoxicity against human LNCAP cells. Type of assay: functional, cell-based. The essentials:
as §1

The test system of assay [6] is LNCaP. As to the kind of experiment: Cytotoxicity against human LNCAP cells at 100 pM to 1 uM after 2 hrs by [3H]thymidine incorporation assay. In kind it is functional, cell-based. The essentials:
as §2

Glutamate carboxypeptidase 2 (Homo sapiens), sequence (Q04609 whole entry, looked up): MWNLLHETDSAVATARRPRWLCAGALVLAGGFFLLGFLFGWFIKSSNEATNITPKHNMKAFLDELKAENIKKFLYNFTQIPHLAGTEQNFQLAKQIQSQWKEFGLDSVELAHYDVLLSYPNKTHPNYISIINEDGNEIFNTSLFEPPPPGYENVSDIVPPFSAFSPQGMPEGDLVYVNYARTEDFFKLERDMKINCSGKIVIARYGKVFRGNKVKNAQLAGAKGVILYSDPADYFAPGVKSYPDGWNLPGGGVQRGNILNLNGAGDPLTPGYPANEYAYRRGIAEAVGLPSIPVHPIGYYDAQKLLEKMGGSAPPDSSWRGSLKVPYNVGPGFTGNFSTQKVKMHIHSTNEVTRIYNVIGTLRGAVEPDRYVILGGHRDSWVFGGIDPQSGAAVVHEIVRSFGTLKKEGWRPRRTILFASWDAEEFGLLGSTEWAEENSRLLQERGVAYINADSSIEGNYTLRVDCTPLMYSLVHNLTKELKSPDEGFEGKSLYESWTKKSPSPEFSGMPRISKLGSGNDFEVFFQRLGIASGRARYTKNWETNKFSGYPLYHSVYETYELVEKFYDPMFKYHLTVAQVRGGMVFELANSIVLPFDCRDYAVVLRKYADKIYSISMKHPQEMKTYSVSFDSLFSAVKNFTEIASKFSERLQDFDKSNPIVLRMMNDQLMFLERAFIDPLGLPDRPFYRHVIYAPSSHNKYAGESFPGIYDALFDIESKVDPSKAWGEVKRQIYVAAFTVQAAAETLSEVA

Consider `COC[C@H]1OC(=O)c2coc3c2[C@@]1(C)C1=C(C3=O)[C@@H]2CCC(=O)[C@@]2(C)C[C@H]1OC(C)=O`, for which the outcome in assay [1] was inactive.
In assay [2], `CC[C@H](C)[C@H](NC(=O)[C@H]1CCCCN1C)C(=O)N(COC(=O)CC(C)C)[C@H](C[C@@H](OC(C)=O)c1nc(C(=O)N[C@@H](Cc2ccc(C)cc2)C[C@H](C)C(=O)NNC(=O)OCCSSC[C@H](NC(=O)[C@H](CC(=O)O)NC(=O)[C@@H](N)CNC(=O)[C@H](Cc2ccccc2)NC(=O)[C@H](Cc2ccccc2)NC(=O)CCCCCCNC(=O)CC[C@H](NC(=O)N[C@H](CCC(=O)O)C(=O)O)C(=O)O)C(=O)O)cs1)C(C)C` displayed an IC50 of 6 nM. In addition, the outcome in assay [3] was inactive. For the same compound, the RBA in assay [4] came out at 26%.
On to `CC(=O)O[C@H]1C(=O)[C@@]2(C)[C@H]([C@H](OC(=O)c3ccccc3)[C@]3(O)C[C@H](OC(=O)[C@H](O)[C@@H](NC(=O)c4ccccc4)c4ccccc4)C(C)=C1C3(C)C)[C@]1(OC(C)=O)CO[C@@H]1C[C@@H]2O` [PACLITAXEL], for which half-maximal inhibition in assay [5] (Homo sapiens, LNCaP) (IC50) required 22.3 nM.
`CC[C@]1(O)CCN2CCc3c([nH]c4ccccc34)[C@](C(=O)OC)(c3cc4c(cc3OC)N(C)[C@@H]3[C@](O)(C(=O)NNC(=O)OCCSSC[C@H](NC(=O)[C@H](CC(=O)O)NC(=O)[C@@H](N)CNC(=O)[C@H](Cc5ccccc5)NC(=O)[C@H](Cc5ccccc5)NC(=O)CCCCCCNC(=O)CC[C@H](NC(=O)N[C@H](CCC(=O)O)C(=O)O)C(=O)O)C(=O)O)[C@@H](O)[C@@]5(CC)C=CCN6CC[C@@]43[C@@H]65)CC1C2` (some centres undefined) displayed an IC50 in assay [2] of 31 nM. For the same compound, in assay [3], the result was inactive. Moreover, the RBA in assay [4] was 25%.
For the compound `CC[C@H](C)[C@H](NC(=O)[C@H]1CCCCN1C)C(=O)N(COC(=O)CC(C)C)[C@H](C[C@@H](OC(C)=O)c1nc(C(=O)N[C@@H](Cc2ccc(C)cc2)C[C@H](C)C(=O)NNC(=O)OCCSSC[C@@H](NC(=O)[C@H](Cc2ccccc2)NC(=O)[C@H](CC(=O)O)NC(=O)CC[C@H](NC(=O)CC[C@H](NC(=O)N[C@@H](CCC(=O)O)C(=O)O)C(=O)O)C(=O)O)C(=O)O)cs1)C(C)C`, 5 nM corresponded to half-maximal inhibition in assay [2] (IC50).
Consider `C=C1[C@@H]2CCC3[C@@](CC[C@@H]4[C@H](C(=O)O)C[C@@H](O[C@@H]5O[C@H](CO)[C@@H](OS(=O)(=O)O)[C@H](OS(=O)(=O)O)[C@H]5OC(=O)CC(C)C)C[C@@]34C)(C2)[C@@H]1O` (some centres undefined), for which the result in assay [1] was inactive.
In assay [2], `CC[C@H](C)[C@H](NC(=O)[C@H]1CCCCN1C)C(=O)N(COC(=O)CC(C)C)[C@H](C[C@@H](OC(C)=O)c1nc(C(=O)N[C@@H](Cc2ccc(C)cc2)C[C@H](C)C(=O)NNC(=O)OCCSSC[C@H](NC(=O)[C@H](Cc2ccccc2)NC(=O)[C@H](Cc2ccccc2)NC(=O)CCCCCCCNC(=O)CC[C@H](NC(=O)N[C@H](CCC(=O)O)C(=O)O)C(=O)O)C(=O)O)cs1)C(C)C` came in with an IC50 of 24 nM.
Turning to `OCCC#Cc1nc(-c2ccc(F)cc2)c(-c2ccncc2)n1CCCc1ccccc1`, the result in assay [1] was inactive.
Compound `CC[C@H](C)[C@H](NC(=O)[C@H]1CCCCN1C)C(=O)N(COC(=O)CC(C)C)[C@H](C[C@@H](OC(C)=O)c1nc(C(=O)N[C@@H](Cc2ccc(C)cc2)C[C@H](C)C(=O)O)cs1)C(C)C` [TUBULYSIN] showed an IC50 in assay [5] (Homo sapiens, LNCaP) of 2.5 nM.
Regarding `COc1cccc2c1C(=O)c1c(O)c3c(c(O)c1C2=O)C[C@@](O)(C(=O)CO)C[C@@H]3O[C@H]1C[C@H](N)[C@H](O)[C@H](C)O1` [DOXORUBICIN], 77.6 nM corresponded to half-maximal inhibition in assay [5] (Homo sapiens, LNCaP) (IC50).
Consider `C[S+]([O-])c1ccc(-c2nc(-c3ccc(F)cc3)c(-c3ccncc3)[nH]2)cc1` (centres undefined), for which the outcome in assay [1] was inactive.
For `CC1=C[C@H]2O[C@@H]3C[C@H]4OC(=O)/C=C/C=C/C(=O)OCC[C@@H](C)[C@H](OC(=O)OCCSSC[C@H](NC(=O)[C@H](CC(=O)O)NC(=O)[C@@H](N)CNC(=O)[C@H](Cc5ccccc5)NC(=O)[C@H](Cc5ccccc5)NC(=O)CCCCCCNC(=O)CC[C@H](NC(=O)N[C@H](CCC(=O)O)C(=O)O)C(=O)O)C(=O)O)C(=O)OC[C@@]2(CC1)[C@]4(C)[C@]31CO1`, the result in assay [6] was inactive. Moreover, the RBA in assay [4] turned out to be 34%.
For the compound `CC[C@@]1(O)C(=O)OCc2c1cc1n(c2=O)Cc2cc3ccccc3nc2-1`, the result in assay [1] was inactive.
For `C[n+]1ccc(-c2cc[n+](C)cc2)cc1`, the result in assay [1] was inactive.
As to `CC[C@]1(O)C[C@@H]2CN(CCc3c([nH]c4ccccc34)[C@@](C(=O)OC)(c3cc4c(cc3OC)N(C)[C@H]3[C@@](O)(C(=O)NN)[C@H](O)[C@]5(CC)C=CCN6CC[C@]43[C@@H]65)C2)C1` [DESACETYLVINBLASTINEHYDRAZIDE], the IC50 in assay [5] (Homo sapiens, LNCaP) amounted to 12.2 nM. This counts as double-digit nanomolar.
Still for that read-out and setting: next, `CC[C@]1(O)C[C@@H]2CN(CCc3c([nH]c4ccccc34)[C@@](C(=O)OC)(c3cc4c(cc3OC)N(C)[C@H]3[C@@](O)(C(N)=O)[C@H](O)[C@]5(CC)C=CCN6CC[C@]43[C@@H]65)C2)C1` [VINDESINE]: 9.5 nM.
In assay [5] (lncap), `CC1=C[C@H]2O[C@@H]3C[C@H]4OC(=O)/C=C\C=C\C(=O)OCC[C@@H](C)[C@H](O)C(=O)OC[C@@]2(CC1)[C@]4(C)[C@]31CO1` [VERRUCARIN A] displayed a concentration for half-maximal inhibition (IC50) of 3.3 nM.
Take `C[C@]12C=CC(=O)C=C1CC[C@@H]1[C@@H]2[C@@H](O)C[C@@]2(C)[C@H]1CC[C@]2(O)C(=O)CO`: the result in assay [1] was inactive.
As for `CO[C@@H]1C[C@@H](C[C@H]2CC[C@H](C)[C@H]([C@@H](C)C(=O)O)O2)O[C@]2(O[C@](C)([C@H]3CC[C@@](C)([C@@H]4O[C@@H]([C@H]5O[C@@](O)(CO)[C@H](C)C[C@@H]5C)C[C@@H]4C)O3)C[C@H]2C)[C@@H]1C`, in assay [1], the outcome was inactive.

The record behind these values is ChEMBL document CHEMBL1287664, “Synthesis and biological analysis of prostate-specific membrane antigen-targeted anticancer prodrugs” (J Med Chem, 2010).
